The text below walks through data of ChEMBL document CHEMBL3763072, “Structure activity relationship studies on chemically non-reactive glycine sulfonamide inhibitors of diacylglycerol lipase” (Bioorg Med Chem, 2016).

Data set [1] concerns the target T1, Diacylglycerol lipase-alpha (Homo sapiens, UniProt Q9Y4D2).
T1 sequence (Q9Y4D2 whole entry): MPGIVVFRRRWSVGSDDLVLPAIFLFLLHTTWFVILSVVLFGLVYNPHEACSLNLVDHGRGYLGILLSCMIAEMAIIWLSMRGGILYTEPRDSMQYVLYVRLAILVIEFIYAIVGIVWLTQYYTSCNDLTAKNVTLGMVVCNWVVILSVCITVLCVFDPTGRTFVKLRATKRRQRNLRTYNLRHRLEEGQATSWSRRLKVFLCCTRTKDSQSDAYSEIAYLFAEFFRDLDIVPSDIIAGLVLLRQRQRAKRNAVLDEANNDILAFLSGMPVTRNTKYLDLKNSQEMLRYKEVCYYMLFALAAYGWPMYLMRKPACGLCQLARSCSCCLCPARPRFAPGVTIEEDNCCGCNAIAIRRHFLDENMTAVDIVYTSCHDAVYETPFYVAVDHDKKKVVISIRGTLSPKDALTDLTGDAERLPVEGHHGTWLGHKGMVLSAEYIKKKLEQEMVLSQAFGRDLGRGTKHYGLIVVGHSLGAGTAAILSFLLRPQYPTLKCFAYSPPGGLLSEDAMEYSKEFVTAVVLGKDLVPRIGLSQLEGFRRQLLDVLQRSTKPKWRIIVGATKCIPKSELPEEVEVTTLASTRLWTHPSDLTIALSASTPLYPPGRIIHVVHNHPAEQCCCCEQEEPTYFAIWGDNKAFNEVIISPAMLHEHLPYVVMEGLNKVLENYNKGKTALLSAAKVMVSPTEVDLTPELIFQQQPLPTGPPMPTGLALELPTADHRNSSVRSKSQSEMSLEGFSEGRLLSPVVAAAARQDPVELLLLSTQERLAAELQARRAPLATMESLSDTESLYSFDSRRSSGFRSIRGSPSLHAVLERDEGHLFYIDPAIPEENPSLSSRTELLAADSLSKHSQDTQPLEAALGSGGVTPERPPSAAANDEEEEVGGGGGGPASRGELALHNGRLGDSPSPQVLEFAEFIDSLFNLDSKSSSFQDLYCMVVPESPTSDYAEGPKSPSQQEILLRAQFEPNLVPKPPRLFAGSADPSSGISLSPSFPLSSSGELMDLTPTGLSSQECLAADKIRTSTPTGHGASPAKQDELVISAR
The data set is described as follows: Inhibition of full length human C-terminal HA-tagged DAGLalpha expressed in HEK293 cell membrane using DAG as substrate incubated for 20 mins by LC-MS analysis. The format is cell-based. Summed up: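 Cell-free DAGL-α enzyme assay run at pH 6.5. IC50 values are reported, with replicate counts (n) given per value.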

Data set [2] addresses T2, Monoglyceride lipase (Homo sapiens) (UniProt Q99685).
T2 sequence (whole entry): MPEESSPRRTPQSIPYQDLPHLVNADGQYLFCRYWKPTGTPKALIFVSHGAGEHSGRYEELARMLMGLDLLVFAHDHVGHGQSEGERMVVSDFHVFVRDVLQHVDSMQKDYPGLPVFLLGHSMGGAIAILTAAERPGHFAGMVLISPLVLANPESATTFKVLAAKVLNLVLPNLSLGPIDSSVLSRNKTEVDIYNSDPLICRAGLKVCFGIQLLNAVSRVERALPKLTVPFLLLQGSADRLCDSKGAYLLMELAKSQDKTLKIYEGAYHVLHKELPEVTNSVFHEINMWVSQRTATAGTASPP
The data set is described as follows: Inhibition of MAGL (unknown origin) at 30 uM.

Data set [3] addresses T1, Diacylglycerol lipase-alpha. Put plainly: Inhibition of full length human C-terminal HA-tagged DAGLalpha expressed in HEK293 cells using DAG as substrate assessed as reduction in intracellular 2-AG level incubated for 20 mins by LC-MS analysis. The format is cell-based.
In data set [4] the target is T3, Diacylglycerol lipase-beta (Homo sapiens, UniProt Q8NCG7).
T3 sequence (Q8NCG7 whole entry): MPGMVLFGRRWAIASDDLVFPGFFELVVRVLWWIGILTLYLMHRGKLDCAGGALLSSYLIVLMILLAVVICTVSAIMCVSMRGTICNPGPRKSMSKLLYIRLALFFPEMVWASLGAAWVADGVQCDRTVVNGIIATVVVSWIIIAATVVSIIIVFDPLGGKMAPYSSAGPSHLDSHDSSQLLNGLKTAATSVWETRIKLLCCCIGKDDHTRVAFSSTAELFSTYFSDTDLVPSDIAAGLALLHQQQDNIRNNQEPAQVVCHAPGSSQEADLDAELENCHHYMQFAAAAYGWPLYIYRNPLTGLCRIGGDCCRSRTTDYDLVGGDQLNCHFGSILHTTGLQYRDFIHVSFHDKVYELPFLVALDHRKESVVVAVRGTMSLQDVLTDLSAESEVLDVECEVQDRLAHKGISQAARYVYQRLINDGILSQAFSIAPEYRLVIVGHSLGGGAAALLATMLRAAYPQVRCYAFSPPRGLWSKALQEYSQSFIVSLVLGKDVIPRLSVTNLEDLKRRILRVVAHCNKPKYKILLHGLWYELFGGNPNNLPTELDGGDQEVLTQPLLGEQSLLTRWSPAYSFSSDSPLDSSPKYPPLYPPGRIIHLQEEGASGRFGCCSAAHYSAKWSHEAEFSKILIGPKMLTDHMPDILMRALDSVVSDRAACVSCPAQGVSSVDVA
The data set is described as follows: Inhibition of DAGLbeta (unknown origin).

The subject of data set [5] is Mus musculus. Put plainly: In vivo inhibition of DAGLalpha in ip dosed mouse assessed as reduction in 2-AG level in liver. In kind it is functional, organism-based.
Data set [6] concerns the target T4, Diacylglycerol lipase-alpha (Homo sapiens) (UniProt Q9Y4D2).
T4 sequence (whole entry): T1 sequence (Q9Y4D2 whole entry)
The data set is described as follows: Ratio of IC50 for full length human C-terminal HA-tagged DAGLalpha expressed in HEK293 cells assessed as reduction in intracellular 2-AG level to IC50 for full length human C-terminal HA-tagged DAGLalpha expressed in HEK293 cell membrane. In kind it is cell-based.

The test system of data set [7] is HEK293. The data set is described as follows: Selectivity ratio of IC50 for full length human C-terminal HA-tagged DAGLalpha expressed in HEK293 cell membrane to IC50 for DAGLbeta (unknown origin). In kind it is cell-based.
For data set [8], the target named is T5, Pancreatic triacylglycerol lipase (Sus scrofa) (UniProt P00591).
T5 sequence (whole entry): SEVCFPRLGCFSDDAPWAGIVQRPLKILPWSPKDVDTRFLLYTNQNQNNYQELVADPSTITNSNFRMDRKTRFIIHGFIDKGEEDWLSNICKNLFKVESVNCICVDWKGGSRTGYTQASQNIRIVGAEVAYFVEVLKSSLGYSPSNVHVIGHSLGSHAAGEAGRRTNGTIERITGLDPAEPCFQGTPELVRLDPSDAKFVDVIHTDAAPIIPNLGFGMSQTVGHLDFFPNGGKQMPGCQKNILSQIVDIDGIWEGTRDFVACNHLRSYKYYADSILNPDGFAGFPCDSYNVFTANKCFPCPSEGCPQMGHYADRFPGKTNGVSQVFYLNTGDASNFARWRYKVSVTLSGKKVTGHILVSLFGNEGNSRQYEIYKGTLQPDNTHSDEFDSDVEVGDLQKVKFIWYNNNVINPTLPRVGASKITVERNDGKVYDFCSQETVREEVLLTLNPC
The data set is described as follows: Inhibition of porcine pancreatic lipase at 30 uM.

A short description of data set [9]: Metabolic stability in human liver microsomes assessed as residual compound at 3 uM preincubated for 2 mins followed by NADPH addition measured after 10 mins by LC-MS analysis. The format is ADME. To be noted: read-out: Stability.
A short description of data set [10]: Metabolic stability in rat liver microsomes assessed as residual compound at 3 uM preincubated for 2 mins followed by NADPH addition measured after 10 mins by LC-MS analysis. The format is ADME. The note with it: read-out: Stability.
Data set [11] is described as follows: Metabolic stability in mouse liver microsomes assessed as residual compound at 3 uM preincubated for 2 mins followed by NADPH addition measured after 10 mins by LC-MS analysis. The format is ADME. To be noted: read-out: Stability. In general terms: Liver microsomes are a subcellular fraction often used to study metabolism.
The nature of data set [12]: Dissociation constant, pKa of compound at pH 2 to […] by spectrophotometric titration method. In kind it is physicochemical.
Data set [13] in a line: physchem. To be noted: octanol/phosphate buffer, pH 7.4.
Data set [14] concerns the target Voltage-gated inwardly rectifying potassium channel KCNH2 (Homo sapiens, UniProt Q12809). The data set is described as follows: Inhibition of human ERG expressed in HEK293 cells by thallium flux assay.
The target of data set [15] is Cytochrome P450 2C9 (Homo sapiens, UniProt P11712). The data set is described as follows: Inhibition of CYP2C9 in human liver microsomes using diclofenac as substrate incubated for 10 mins by LC-MS analysis.
In data set [16] the target is Cytochrome P450 3A4 (Homo sapiens, UniProt P08684). Put plainly: Inhibition of CYP3A4 in human liver microsomes using midazolam as substrate incubated for 5 mins by LC-MS analysis.
The target in data set [17] is Cytochrome P450 2C19 (Homo sapiens, UniProt P33261). The data set is described as follows: Inhibition of CYP2C19 in human liver microsomes using (S)-mephenytoin as substrate incubated for 5 mins by LC-MS analysis.
For data set [18], the target named is Cytochrome P450 2D6 (Homo sapiens, UniProt P10635). Put plainly: Inhibition of CYP2D6 in human liver microsomes using dextromethorphan as substrate incubated for 7 mins by LC-MS analysis.

Activity calls are given as the source filed them. The rule behind the calls is not given here.

Broadly, the IC50 is the concentration that inhibits the measured activity by half. For orientation: pKa means the pH at which an ionisable group is half protonated. A low value points to a stronger acid or weaker base. A word on the logD: it is the decadic logarithm of the distribution of all forms, ionised or not, between an organic phase and buffer at a given pH. A low value points to a more hydrophilic compound.

Chain of Voltage-gated inwardly rectifying potassium channel KCNH2 (Q12809 whole entry): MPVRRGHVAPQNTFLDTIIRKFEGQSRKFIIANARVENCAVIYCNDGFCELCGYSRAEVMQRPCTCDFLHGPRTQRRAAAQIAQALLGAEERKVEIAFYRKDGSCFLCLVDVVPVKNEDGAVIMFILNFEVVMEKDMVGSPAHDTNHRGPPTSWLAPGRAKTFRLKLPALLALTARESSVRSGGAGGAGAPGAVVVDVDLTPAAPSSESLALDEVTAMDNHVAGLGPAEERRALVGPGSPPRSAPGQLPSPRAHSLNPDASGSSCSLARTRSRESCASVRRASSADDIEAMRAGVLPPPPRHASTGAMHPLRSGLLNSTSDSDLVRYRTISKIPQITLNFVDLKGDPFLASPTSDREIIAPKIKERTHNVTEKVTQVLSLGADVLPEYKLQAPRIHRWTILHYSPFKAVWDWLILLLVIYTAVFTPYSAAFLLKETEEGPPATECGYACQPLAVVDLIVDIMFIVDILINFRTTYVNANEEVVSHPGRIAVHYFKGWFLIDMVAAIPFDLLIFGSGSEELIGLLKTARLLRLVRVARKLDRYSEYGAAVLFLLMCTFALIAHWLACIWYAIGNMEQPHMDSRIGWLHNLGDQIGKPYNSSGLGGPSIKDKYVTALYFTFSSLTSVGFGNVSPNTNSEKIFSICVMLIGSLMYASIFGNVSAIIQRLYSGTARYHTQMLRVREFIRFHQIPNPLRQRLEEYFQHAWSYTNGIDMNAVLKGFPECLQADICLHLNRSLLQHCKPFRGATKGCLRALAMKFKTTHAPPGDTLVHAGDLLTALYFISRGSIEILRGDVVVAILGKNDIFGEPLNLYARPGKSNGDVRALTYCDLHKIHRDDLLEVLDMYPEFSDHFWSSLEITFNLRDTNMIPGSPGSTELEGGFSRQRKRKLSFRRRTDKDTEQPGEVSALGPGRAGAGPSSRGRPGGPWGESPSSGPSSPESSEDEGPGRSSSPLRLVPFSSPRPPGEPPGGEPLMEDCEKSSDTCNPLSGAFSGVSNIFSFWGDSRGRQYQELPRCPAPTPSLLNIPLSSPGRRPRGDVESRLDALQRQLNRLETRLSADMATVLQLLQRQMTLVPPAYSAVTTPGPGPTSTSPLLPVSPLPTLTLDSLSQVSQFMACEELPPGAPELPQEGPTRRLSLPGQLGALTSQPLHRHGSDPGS
Chain of Cytochrome P450 2D6 (P10635 whole entry): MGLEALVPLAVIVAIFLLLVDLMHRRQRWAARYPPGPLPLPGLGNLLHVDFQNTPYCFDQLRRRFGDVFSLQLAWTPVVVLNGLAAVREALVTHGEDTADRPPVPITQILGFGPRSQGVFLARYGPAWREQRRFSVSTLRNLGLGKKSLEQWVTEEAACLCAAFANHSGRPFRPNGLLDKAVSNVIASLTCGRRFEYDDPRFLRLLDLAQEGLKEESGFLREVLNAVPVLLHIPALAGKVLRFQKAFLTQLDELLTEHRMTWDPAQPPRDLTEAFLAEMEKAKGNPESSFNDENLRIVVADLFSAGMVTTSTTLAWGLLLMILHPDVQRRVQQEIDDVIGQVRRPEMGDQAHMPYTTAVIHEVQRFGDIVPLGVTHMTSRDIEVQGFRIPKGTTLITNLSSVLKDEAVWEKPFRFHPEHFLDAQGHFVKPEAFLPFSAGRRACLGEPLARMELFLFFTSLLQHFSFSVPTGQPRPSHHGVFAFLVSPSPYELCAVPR
Chain of Cytochrome P450 2C9 (P11712 whole entry): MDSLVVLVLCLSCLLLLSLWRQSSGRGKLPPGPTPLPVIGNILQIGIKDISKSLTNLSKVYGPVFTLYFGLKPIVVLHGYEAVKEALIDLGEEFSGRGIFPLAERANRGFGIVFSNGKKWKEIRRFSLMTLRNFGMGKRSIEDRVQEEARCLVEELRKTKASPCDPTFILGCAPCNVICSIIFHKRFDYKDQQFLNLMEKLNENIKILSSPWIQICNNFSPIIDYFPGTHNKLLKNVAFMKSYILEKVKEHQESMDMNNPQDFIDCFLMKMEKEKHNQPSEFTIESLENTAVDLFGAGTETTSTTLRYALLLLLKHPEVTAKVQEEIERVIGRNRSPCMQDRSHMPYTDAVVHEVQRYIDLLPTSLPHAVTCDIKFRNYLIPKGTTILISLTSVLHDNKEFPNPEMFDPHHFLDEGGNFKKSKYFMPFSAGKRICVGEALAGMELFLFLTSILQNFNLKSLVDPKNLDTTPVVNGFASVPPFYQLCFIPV
Chain of Cytochrome P450 2C19 (P33261 whole entry): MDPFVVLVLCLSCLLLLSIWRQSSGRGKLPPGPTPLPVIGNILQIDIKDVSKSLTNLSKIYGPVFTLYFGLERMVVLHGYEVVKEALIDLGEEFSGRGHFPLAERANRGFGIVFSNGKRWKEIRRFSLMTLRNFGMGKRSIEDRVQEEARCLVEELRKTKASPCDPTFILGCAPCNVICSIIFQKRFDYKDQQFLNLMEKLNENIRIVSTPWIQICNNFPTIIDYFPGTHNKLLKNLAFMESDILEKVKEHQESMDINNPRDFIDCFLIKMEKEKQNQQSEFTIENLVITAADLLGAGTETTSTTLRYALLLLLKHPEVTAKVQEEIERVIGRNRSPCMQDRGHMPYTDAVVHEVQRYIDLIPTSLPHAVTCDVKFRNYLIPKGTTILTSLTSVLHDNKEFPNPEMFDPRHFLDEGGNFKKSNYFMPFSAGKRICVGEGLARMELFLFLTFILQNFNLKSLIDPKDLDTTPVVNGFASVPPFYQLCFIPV
Chain of Cytochrome P450 3A4 (P08684 whole entry): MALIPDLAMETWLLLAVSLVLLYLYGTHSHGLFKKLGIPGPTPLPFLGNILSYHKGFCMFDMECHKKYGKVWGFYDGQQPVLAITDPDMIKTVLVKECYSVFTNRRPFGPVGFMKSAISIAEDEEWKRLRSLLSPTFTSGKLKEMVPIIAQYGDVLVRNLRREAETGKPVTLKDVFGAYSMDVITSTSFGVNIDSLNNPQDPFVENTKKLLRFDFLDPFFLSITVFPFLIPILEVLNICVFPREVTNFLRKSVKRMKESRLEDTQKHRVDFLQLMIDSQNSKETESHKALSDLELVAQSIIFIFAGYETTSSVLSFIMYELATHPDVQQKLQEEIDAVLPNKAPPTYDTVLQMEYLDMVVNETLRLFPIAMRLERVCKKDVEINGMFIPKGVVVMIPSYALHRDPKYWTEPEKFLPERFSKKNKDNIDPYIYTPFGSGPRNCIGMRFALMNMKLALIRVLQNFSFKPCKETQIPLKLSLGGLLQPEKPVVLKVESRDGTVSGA

`O=C(O)CN(C1(c2cccc(-c3cc(Cl)cc(Cl)c3)c2)CCC1)S(=O)(=O)c1ccccc1Cl` showed an IC50 in [1] of 510 nM.

On to `O=C(O)CN(c1cccc(-c2cccc(Cl)c2Cl)c1)S(=O)(=O)c1ccc(OC(F)F)cc1`, for which, in [2], the inhibition result is “inactive”. Also, the IC50 in [3] is 14.3 nM; in data set [4], 40 nM; in data set [1], 2.4 nM. Besides, in data set [5], the inhibition entry was “Active”.

In turn, `C[C@@H](c1ccc(-c2ccc(Cl)cc2Cl)cc1)N(CC(=O)O)S(=O)(=O)c1ccc(OC(F)F)cc1` came in with an IC50 in data set [1] of 18 nM.

With `O=C(O)CN(C1(c2cccc(-c3ccc(Cl)cc3Cl)c2)CCC1)S(=O)(=O)c1ccc(Cl)c(Cl)c1`, the inhibition result in [2] was “inactive”.

`C[C@H](c1ccc(-c2ccc(Cl)cc2Cl)cc1)N(CC(=O)O)S(=O)(=O)c1ccc(OC(F)F)cc1`: the Ratio IC50 in data set [6] amounted to 5. The figures for the IC50 in data set [3] and in [1] were 100 nM and 19 nM, respectively.

Take `O=C(O)CN(C1(c2ccc(-c3ccc(Cl)cc3Cl)cc2)CCC1)S(=O)(=O)c1ccc(OC(F)F)cc1`: the inhibition entry in data set [2] and in data set [8] was “inactive” in each case. For the same molecule, the results for the Ratio IC50 in data set [6] and in [7] were 15 and 24, respectively. The IC50 in data set [3] turned out to be 88 nM; in data set [4] it was 146 nM; in data set [1], 6 nM.

On to `CC1(C)CCc2cc(S(=O)(=O)N(CC(=O)O)Cc3cccc(-c4ccccc4)c3)ccc2O1`, for which the remaining at 10 min, 3 µM was found to be 77% in [9], 67% in [10] and 87% in data set [11].

Turning to `CC1(C)CCc2cc(S(=O)(=O)N(CC(=O)O)Cc3cccc4cccnc34)ccc2O1`, in data set [12], the pKa worked out at 2. In addition, in data set [13], the logD turned out to be 0.5. The molecule also returned an IC50 in [1] of 13500 nM.

For the molecule `O=C(O)CN(C1(c2ccc(-c3ccccc3OC(F)(F)F)cc2)CCC1)S(=O)(=O)c1ccc(OC(F)F)cc1`, in [2], the inhibition result was “inactive”. Besides, the remaining at 10 min, 3 µM came to 78% in data set [9], 100% in [10] and 100% in data set [11].

Turning to `O=C(O)CN(Cc1ccc(-c2ccc(Cl)cc2Cl)cc1)S(=O)(=O)c1ccc(OC(F)F)cc1`, in [1], inhibition was half-maximal at 30 nM (IC50).

As to `O=C(O)CN(Cc1cccc(-c2ccccc2OC(F)(F)F)c1)S(=O)(=O)c1ccc(OC(F)F)cc1`, the Ratio IC50 in [6] stood at 4. Further, the IC50 in data set [3] is 60 nM; in [14], 11 µM; in data set [15], 40 µM; in [16], 30 µM; in data set [17], 40 µM; in data set [1] it was 17 nM. For the same molecule, the IC50 in data set [18] was 40 µM. In addition, the remaining at 10 min, 3 µM in data set [9] was 80%; in [10] it was 100%.
